CCR6 antag: CCR6 receptor antagonists, primary screen, cell-based, CHO-K1, luminescence, beta-arrestin, uHTS | C-C chemokine receptor type 6 (Homo sapiens), P51684 | CHO-K1 CCR6 PathHunter beta-arrestin, CCL20-stimulated | inhibition, % at 20 µM | 340,000 tested, 0.49% active;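 active = compounds whose inhibition of the agonist-driven luminescence signal at 20 µM reaches about 50%, limit read from the data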;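 note: cells stimulated with CCL20 at 14 nM final; plate controls were DMSO with CCL20 for no effect and DMSO without agonist for full effect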
CXCR6 inh: CXCR6 receptor inhibitors, primary screen, cell-based, beta-arrestin, luminescence, CHO-K1 PathHunter, 1536-well; 360,000 tested, 0.36% active; inhibition, % at 20 µM; C-X-C chemokine receptor type 6 (Homo sapiens), O00574; in the data active = inhibition above about 34%, passing the limit was not always enough;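 note: antagonist mode with CXCL16 agonist at 10 nM final; 0% = 10 nM CXCL16 with DMSO and 100% = unstimulated wells without agonist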
EBI2 antag: EBI2 receptor antagonists, beta-arrestin recruitment, primary screen, cell-based, luminescence, 7a,25-OHC stimulation, uHTS. AID 651636, 2012. 7a,25-OHC stimulated. G-protein coupled receptor 183 (Homo sapiens), P32249. 360,000 tested, 0.81% active. inhibition, % at 5 µM; in the data active = inhibition above about 38%;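 note: enzyme fragment complementation signal reports receptor beta-arrestin coupling in cells; 0% = agonist plus DMSO wells and 100% = wells without agonist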
Target sequence (P32249 whole entry, looked up, the tested form may be a part): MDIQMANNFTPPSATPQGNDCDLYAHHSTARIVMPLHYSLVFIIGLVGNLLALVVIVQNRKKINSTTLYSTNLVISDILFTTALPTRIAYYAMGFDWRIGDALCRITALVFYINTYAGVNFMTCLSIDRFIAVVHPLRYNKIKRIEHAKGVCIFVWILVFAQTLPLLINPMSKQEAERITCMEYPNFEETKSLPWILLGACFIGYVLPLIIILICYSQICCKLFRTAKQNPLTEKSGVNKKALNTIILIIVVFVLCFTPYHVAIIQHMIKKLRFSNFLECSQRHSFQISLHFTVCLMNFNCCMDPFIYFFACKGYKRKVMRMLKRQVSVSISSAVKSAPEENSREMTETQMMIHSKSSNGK
APJ ag: agonists of human apelin receptor APJ, primary screen, CHO-K1 cells, PathHunter beta-arrestin, luminescence; P35414; 0% DMSO wells, 100% apelin; activation, % at 20 µM; 330,000 tested, 0.11% active; AID 2520, 2010;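 active = activation more than six SD over the plate average, tested at 20 µM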;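 note: 0% = DMSO alone and 100% = apelin-13 at 10 nM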
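Incubation: overnight seeding, 90 min compound at 25 °C, 1 h detection; test system: PathHunter CHO-K1 APJ (AGTRL-1) beta-arrestin reporter cells; amount: 1000 cells/well; doses: one dose, 20 µM compound, 1% DMSO; measured by: beta-gal luminescence; measure: agonist-driven arrestin binding to APJ; benchmarks: negative DMSO alone, positive Apelin-13 at 10 nM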
m5-HT2A agonist: mouse Htr2a agonists via beta-arrestin recruitment, primary screen, cell-based, luminescence. 5-hydroxytryptamine receptor 2A (Mus musculus), P35363. CHO-K1 mHTR2A beta-arrestin complementation; percent of 30 µM serotonin response. activation, % at 7.6 µM. 360,000 tested, 0.66% active. AID 624169, 2012;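 active = activation above a run cutoff, the mean activation of all tested compounds plus 3 SD, cut at about 14% in these data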;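 note: 0% = plate median of compound wells and 100% = 30 µM serotonin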
APJ antagonist: antagonists of human apelin receptor APJ, primary screen, CHO-K1 cells, beta-arrestin complementation, luminescence; inhibition, % at 20 µM; 330,000 tested, 0.32% active; P35414;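 active = inhibition above about 40% at 20 µM, limit read from the data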;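 note: cells challenged with 10 nM apelin-13 agonist together with compound; plate controls were apelin-13 plus DMSO wells for no effect and DMSO wells lacking apelin-13 for full effect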
MOR ag counter: OPRM1 agonists via beta-arrestin recruitment, confirmation, counter-screen for mouse HTR2A agonist project, cell-based, luminescence, single concentration; shares compounds with m5-HT2A agonist; U2OS OPRM1 beta-arrestin PathHunter; DMSO 0%, DAMGO 9.3 µM 100%; activation, % at 9.3 µM; 2,300 tested, 5.3% active; AID 624380, 2012;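 active = mean activation above the mean of DMSO-only wells plus 3 SD, cut at about 0.5% in these data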
HTR2A ag conf: mouse HTR2A agonists, beta-arrestin recruitment, confirmation, cell-based, luminescence, CHO-K1 PathHunter, triplicate; shares compounds with m5-HT2A agonist; DMSO 0%, 30 µM serotonin 100%; activation, % at 7.6 µM; 2,300 tested, 19% active;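 active = mean activation across triplicates above the hit threshold derived in the original primary screen, cut at about 15% in these data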
The depositor's hits bear a star. Shown are actives, neighbours in structure and some others; about 2.1% of the full set was active somewhere.

COc1ccccc1Nc1nnc(SCC(=O)N2CC(=O)Nc3ccccc32)s1 was read as CCR6 antag -2, CXCR6 inh -8, EBI2 antag -3, APJ ag -1, m5-HT2A agonist 18*, APJ antagonist 1, MOR ag counter -1 and HTR2A ag conf -4.
Screening COc1cc(/C=C2/S/C(=N/S(=O)(=O)c3ccccc3)NC2=O)c([N+](=O)[O-])cc1OC returned CCR6 antag 18, CXCR6 inh -2, EBI2 antag 8, APJ ag -2, m5-HT2A agonist 18*, APJ antagonist -4, MOR ag counter -1 and HTR2A ag conf -5.
Nn1c(COc2cccc(Br)c2)nnc1SCC(=O)NCC1CCCO1 (centres undefined) was read as CCR6 antag 6, CXCR6 inh -5, EBI2 antag -6, APJ ag -5, m5-HT2A agonist 3 and APJ antagonist 9.
`CCOC(=O)c1[nH]cnc1C(=O)N1CCN(C(=O)OC(C)(C)C)CC1` gave CCR6 antag 6, CXCR6 inh -5, EBI2 antag -4, APJ ag -3, m5-HT2A agonist 18*, APJ antagonist 5, MOR ag counter -1 and HTR2A ag conf -4.
For O=S(=O)(NOCc1ccc(Cl)cc1)c1ccc(Cl)cc1 the results were CCR6 antag 14, CXCR6 inh -15, EBI2 antag -11, APJ ag -1, m5-HT2A agonist 15*, APJ antagonist 11, MOR ag counter 0 and HTR2A ag conf -3.
For O=C(C[C@@H]1C[C@H]2c3cc(NC(=O)NC4CCCCC4)ccc3O[C@H]2[C@H](CO)O1)NC1CCCCC1 the results were CXCR6 inh -5, EBI2 antag 1 and m5-HT2A agonist -3.
CCCNC(=S)N1CCC(C(=O)c2ccc(OC)cc2)CC1 was read as CCR6 antag 7, CXCR6 inh -4, EBI2 antag 2, APJ ag -4, m5-HT2A agonist 1 and APJ antagonist -3.
For Cc1nnc(SCC(=O)c2ccc([N+](=O)[O-])cc2)s1 the results were CCR6 antag -15, CXCR6 inh -8, EBI2 antag 5, APJ ag 3, m5-HT2A agonist 15*, APJ antagonist -26, MOR ag counter 0.5* and HTR2A ag conf -2.
`Cc1cnc(N)nc1-c1ccccc1` gave CXCR6 inh -4, EBI2 antag -2, m5-HT2A agonist 29*, MOR ag counter 0 and HTR2A ag conf -4.
`CC(C)OC(=O)CNc1n[nH]c(=S)[nH]c1=O` gave CCR6 antag 9, CXCR6 inh 8, EBI2 antag -4 and m5-HT2A agonist 1.
COc1ccccc1/C=C/C(=O)NCC(=O)n1nc(C)cc1C was read as CCR6 antag 2, CXCR6 inh -2, EBI2 antag -10, APJ ag -4, m5-HT2A agonist 19*, APJ antagonist 11, MOR ag counter -1 and HTR2A ag conf -1.
Screening CC(=O)N1CCN(C(=O)c2ccc(S(=O)(=O)Nc3ccccc3Cl)cc2)CC1 returned CCR6 antag -5, CXCR6 inh 1, EBI2 antag -9, APJ ag -2, m5-HT2A agonist 16*, APJ antagonist -22, MOR ag counter 0.9* and HTR2A ag conf 6.
For CCOCCCNCc1ccc(OCCC(C)C)c(OC)c1 the results were CCR6 antag -5, CXCR6 inh 7, EBI2 antag -4, APJ ag -3, m5-HT2A agonist -3 and APJ antagonist -19.
Screening Cc1cc(Cl)n2c(nc3ccccc32)c1C#N returned CCR6 antag 17, CXCR6 inh 12, EBI2 antag -11 and m5-HT2A agonist 2.
`CCC1(c2ccccc2)NC(=O)N(CC(=O)N(C)CC(=O)Nc2cccc(OC)c2)C1=O` (centres undefined) gave CCR6 antag 0, CXCR6 inh -3, EBI2 antag -4, APJ ag -3, m5-HT2A agonist 15*, APJ antagonist 9, MOR ag counter 0 and HTR2A ag conf 3.
Screening O=S(=O)(NCCc1ccc(F)cc1)c1cc(C(F)(F)F)ccc1Br returned CCR6 antag -13, CXCR6 inh -6, EBI2 antag -5 and m5-HT2A agonist 3.
CC(=O)NC(=S)Nc1cccc2c(C)cc(C)nc12 was read as CCR6 antag 11, CXCR6 inh -6, EBI2 antag -5, APJ ag -3, m5-HT2A agonist 1 and APJ antagonist 11.
Screening CC(C)C(OC(=O)/C=C/c1ccc2c(c1)OCO2)C(=O)NC(N)=O (centres undefined) returned CCR6 antag -3, CXCR6 inh -8, EBI2 antag -7, APJ ag -3, m5-HT2A agonist 7 and APJ antagonist -8.
Screening CC(C)(C)OC(=O)CNC(=O)c1[nH]cnc1C(=O)NCC(=O)OCc1ccccc1 returned CCR6 antag -8, CXCR6 inh -1, EBI2 antag -46, APJ ag 7, m5-HT2A agonist 15*, APJ antagonist -8, MOR ag counter 0 and HTR2A ag conf 3.
`CSc1cccc(NS(=O)(=O)c2cn(C)cn2)c1` gave CCR6 antag 8, CXCR6 inh 1, EBI2 antag -7, APJ ag -4, m5-HT2A agonist 17*, APJ antagonist -7, MOR ag counter -1 and HTR2A ag conf -2.
COc1ccc(C(=O)/C=C/c2cccs2)c(OC(=O)c2cccc([N+](=O)[O-])c2)c1 was read as CCR6 antag 11, CXCR6 inh -3, EBI2 antag -2, APJ ag -2, m5-HT2A agonist -1 and APJ antagonist 4.
